This is an account of results in ChEMBL document CHEMBL2016564, “Conformationally restricted novel pyrazole derivatives: synthesis of 1,8-disubstituted 5,5-dimethyl-4,5-dihydro-1H-benzo[g]indazoles as a new class of PDE4 inhibitors” (Bioorg Med Chem Lett, 2012).

Sequence of 3',5'-cyclic-AMP phosphodiesterase 4D (Homo sapiens) (Q08499 whole entry): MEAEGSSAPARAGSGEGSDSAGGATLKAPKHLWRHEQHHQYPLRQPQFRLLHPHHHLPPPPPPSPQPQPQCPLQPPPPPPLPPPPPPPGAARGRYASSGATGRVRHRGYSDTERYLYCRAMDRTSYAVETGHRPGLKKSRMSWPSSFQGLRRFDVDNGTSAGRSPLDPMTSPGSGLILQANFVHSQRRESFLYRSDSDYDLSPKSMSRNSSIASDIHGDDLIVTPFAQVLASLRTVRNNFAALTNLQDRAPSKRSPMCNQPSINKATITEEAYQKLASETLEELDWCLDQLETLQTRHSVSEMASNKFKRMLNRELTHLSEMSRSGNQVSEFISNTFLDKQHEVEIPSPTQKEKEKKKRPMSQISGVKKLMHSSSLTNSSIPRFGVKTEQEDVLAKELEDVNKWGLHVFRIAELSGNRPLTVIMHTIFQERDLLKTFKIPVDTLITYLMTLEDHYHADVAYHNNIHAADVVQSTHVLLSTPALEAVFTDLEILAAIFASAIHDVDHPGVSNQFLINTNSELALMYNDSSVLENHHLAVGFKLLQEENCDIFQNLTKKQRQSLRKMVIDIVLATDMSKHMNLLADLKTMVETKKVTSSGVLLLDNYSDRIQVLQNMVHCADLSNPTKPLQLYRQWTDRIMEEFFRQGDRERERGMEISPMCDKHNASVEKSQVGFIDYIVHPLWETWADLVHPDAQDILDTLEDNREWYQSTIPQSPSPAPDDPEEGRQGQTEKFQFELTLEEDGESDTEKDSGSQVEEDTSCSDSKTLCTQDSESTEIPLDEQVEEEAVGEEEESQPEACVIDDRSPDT

The first assay addresses 3',5'-cyclic-AMP phosphodiesterase 4D (Homo sapiens) (UniProt Q08499). The experiment in a line: Inhibition of PDE4D using cAMP as substrate at 30 uM preincubated for 15 mins prior substrate addition measured after 1 hr by […]. A digest of the protocol: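 Commercially sourced PDE4D (0.5 ng) was preincubated 15 min with compound or DMSO vehicle, then incubated 1 h with cAMP substrate. The reaction was halted with stop solution, and detection reagent was added for 10 min in the dark. Luminescence (RLU) was read, and % inhibition = (vehicle RLU − inhibitor RLU)/vehicle RLU × 100.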
By inhibition is commonly meant the percentage by which the read-out fell short of the control. In turn, `CC1(C)Cc2cnn(-c3ccccc3)c2-c2cc([N+](=O)[O-])ccc21` came in with an inhibition of 55.8%.
As to `CC1(C)Cc2cnn(-c3ccccc3)c2-c2cc(Br)ccc21`, the inhibition came to 50%.
Still for that read-out and setting: under `Cc1cccc(-n2ncc3c2-c2cc([N+](=O)[O-])ccc2C(C)(C)C3)c1C` stands 54.9%; under `CC1(C)Cc2cnn(-c3ccc(F)cc3)c2-c2cc(Br)ccc21`, 65.4%.
On the same count and under the same terms, for `CC1(C)Cc2cnn(C(C)(C)C)c2-c2cc(Br)ccc21` the value was 41.7%.

In the next assay the target is T1, 3',5'-cyclic-AMP phosphodiesterase 4B (Homo sapiens, UniProt Q07343). The experiment in a line: Inhibition of recombinant His-tagged PDE4B expressed in Sf9 cells using cAMP as substrate at 30 uM preincubated for 15 mins prior substrate addition measured after 1 hr by […]. A digest of the protocol: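 In-house purified PDE4B (10 ng) was preincubated 15 min with compound or DMSO vehicle, followed by 1 h with cAMP substrate. After stop solution, detection reagent was applied for 10 min in the dark and luminescence (RLU) was read. % inhibition was taken against vehicle-control RLU and reported as the average with SD.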
T1 sequence (Q07343 whole entry): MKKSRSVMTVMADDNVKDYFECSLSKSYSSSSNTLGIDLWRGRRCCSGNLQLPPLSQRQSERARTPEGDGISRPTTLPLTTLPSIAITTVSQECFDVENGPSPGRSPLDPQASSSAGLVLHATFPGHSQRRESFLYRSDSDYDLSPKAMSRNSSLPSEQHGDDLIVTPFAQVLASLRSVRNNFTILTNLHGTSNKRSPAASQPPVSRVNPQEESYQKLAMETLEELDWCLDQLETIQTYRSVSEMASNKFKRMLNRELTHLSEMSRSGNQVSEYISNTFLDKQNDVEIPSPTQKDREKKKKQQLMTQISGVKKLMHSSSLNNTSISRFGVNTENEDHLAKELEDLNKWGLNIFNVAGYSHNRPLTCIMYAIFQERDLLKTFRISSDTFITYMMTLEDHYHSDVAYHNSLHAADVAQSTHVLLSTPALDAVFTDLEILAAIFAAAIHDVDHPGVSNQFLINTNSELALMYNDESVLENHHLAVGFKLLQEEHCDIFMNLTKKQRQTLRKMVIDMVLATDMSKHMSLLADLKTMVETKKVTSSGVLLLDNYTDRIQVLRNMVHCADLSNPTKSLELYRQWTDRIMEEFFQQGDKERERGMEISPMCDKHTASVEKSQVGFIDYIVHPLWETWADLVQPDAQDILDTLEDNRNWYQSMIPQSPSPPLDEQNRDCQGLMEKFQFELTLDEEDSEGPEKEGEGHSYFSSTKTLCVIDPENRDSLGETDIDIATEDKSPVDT
For `CC1(C)Cc2cnn(-c3ccc(F)cc3)c2-c2cc([N+](=O)[O-])ccc21`, the inhibition was found to be 66.8%.
`CC1(C)Cc2cnn(-c3ccc(Br)cc3)c2-c2cc(Br)ccc21`: the inhibition was determined as 60.3%.
On the same count and under the same terms, under `CC1(C)Cc2cnn(-c3ccc(F)cc3)c2-c2cc(NS(C)(=O)=O)ccc21` stands 75.1%; under `Cc1ccc(-n2ncc3c2-c2cc([N+](=O)[O-])ccc2C(C)(C)C3)cc1`, 68.2%.
The same measure, in the same setting: under `CC1(C)Cc2cnn(-c3ccccc3)c2-c2cc([N+](=O)[O-])ccc21` stands 72.1%; under `CC1(C)Cc2cnn(-c3ccccc3)c2-c2cc(Br)ccc21`, 76.2%.
Same read-out and setting: under `Cc1cccc(-n2ncc3c2-c2cc([N+](=O)[O-])ccc2C(C)(C)C3)c1C` stands 72.7%; under `CC1(C)Cc2cnn(-c3ccc(C(F)(F)F)cc3)c2-c2cc(Br)ccc21`, 42.2%; under `CC1(C)Cc2cnn(-c3ccc(F)cc3)c2-c2cc(Br)ccc21`, 72.2%.
With `CC1(C)Cc2cnn(C(C)(C)C)c2-c2cc(Br)ccc21`, the inhibition worked out at 71.4%.
Same read-out and setting: for `CC1(C)Cc2cnn(-c3ccc(Cl)cc3)c2-c2cc(Br)ccc21` the value was 68.1%; for `CC1(C)Cc2cnn(-c3ccc(F)cc3)c2-c2cc(NS(=O)(=O)c3ccccc3)ccc21`, 75.6%; for `Cc1ccc(-n2ncc3c2-c2cc(Br)ccc2C(C)(C)C3)cc1`, 64.9%.
On the same count and under the same terms, for `CC(C)n1ncc2c1-c1cc(Br)ccc1C(C)(C)C2` the value was 56.8%.

A further assay deals with T1, 3',5'-cyclic-AMP phosphodiesterase 4B.
In general, IC50 refers to the concentration at which inhibition is half-maximal. Consider `CC1(C)Cc2cnn(-c3ccccc3)c2-c2cc(Br)ccc21`, for which the IC50 amounted to 4.57 µM.
